Shown are actives, neighbours in structure and some others; about 2.4% of the full set was active somewhere.
NPY Y2 blocker: NPY-Y2 receptor antagonists, primary screen, cell-based. Neuropeptide Y receptor type 2 (Homo sapiens), P49146. NPY-Y2 expressing cells, antagonist mode. inhibition, % at 2.7 µM. 140,000 tested, 0.99% active. AID 793, 2007; in the data active = inhibition above about 17%
Target sequence (P49146 whole entry, looked up): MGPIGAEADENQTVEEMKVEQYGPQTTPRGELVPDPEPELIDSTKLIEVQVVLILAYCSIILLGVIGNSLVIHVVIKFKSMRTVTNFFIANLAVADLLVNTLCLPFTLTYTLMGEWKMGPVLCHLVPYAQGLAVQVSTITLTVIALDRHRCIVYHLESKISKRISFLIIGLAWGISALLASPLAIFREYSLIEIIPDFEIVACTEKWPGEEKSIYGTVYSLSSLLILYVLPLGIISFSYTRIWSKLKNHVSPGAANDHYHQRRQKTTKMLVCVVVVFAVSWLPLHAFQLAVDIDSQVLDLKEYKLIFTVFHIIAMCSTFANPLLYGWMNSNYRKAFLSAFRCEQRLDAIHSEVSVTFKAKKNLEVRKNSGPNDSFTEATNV
S1P4 antag: S1P4 receptor antagonists, primary screen, cell-based. Sphingosine 1-phosphate receptor 4 (Homo sapiens), O95977. S1P4-expressing cells, antagonist mode, reporter read-out. inhibition, % at 4.98 µM. 220,000 tested, 0.26% active; in the data active = inhibition above about 29%
NPY1 pot ag: NPY-Y1 receptor potentiators or agonists, primary screen, cell-based; NPY-Y1 expressing cells, potentiator/agonist activation; Neuropeptide Y receptor type 1 (Homo sapiens), P25929; 220,000 tested, 0.37% active; AID 1304, 2008; activation, % at 3.6 µM; in the data active = activation above about 33%, passing the limit was not always enough;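 also: cells stimulated with NPY at EC10 then isoproterenol at EC100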
NPY2 pot ag: NPY-Y2 potentiators or agonists, primary screen, cell-based | Neuropeptide Y receptor type 2 (Homo sapiens), P49146 | cells expressing NPY-Y2, potentiator/agonist read-out | activation, % at 3.6 µM | 220,000 tested, 0.45% active | AID 1359, 2008; in the data active = activation above about 27%;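 also: cells stimulated with NPY near EC25 plus isoproterenol at EC100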
S1P4 agonist: S1P4 receptor agonists, primary screen, cell-based. Sphingosine 1-phosphate receptor 4 (Homo sapiens), O95977. S1P4-expressing cell line, agonist reporter assay. activation, % at 4.98 µM. 220,000 tested, 0.35% active. AID 1509, 2009; in the data active = activation above about 11%
NPY Y1 blocker: NPY-Y1 receptor antagonists, primary screen, cell-based; Neuropeptide Y receptor type 1 (Homo sapiens), P25929; HEK293-CNG Y1 cells, membrane potential fluorescence; NPY at EC95, then isoproterenol; inhibition, % at 3.6 µM; 200,000 tested, 1% active; AID 1040, 2008;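 active = inhibition above the campaign mean inhibition of all tested compounds plus 3 SD, cut at about 20% in these data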
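Benchmarks – high control isoproterenol alone, low control NPY with isoproterenol · Material – HEK293 Y1/CNG channel cell line · Times – dye 3 h, compound 60 min room temperature, stimulation 45 min · Probe or stimulus – NPY (25 nM), isoproterenol (1 µM), Ro 20-1724 (25 µM) · Evaluation – % inhibition of NPY effect · Signal – fluorescence, membrane potential probe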
S1P4 agonist cf: S1P4 receptor agonists, retest, confirmation, cell-based, high throughput. shares compounds with S1P4 agonist. S1P4 agonist cell-based reporter assay. activation, % at 4.98 µM. 740 tested, 7% active; in the data active = activation above about 12%
S1P1 ag: S1P1 receptor agonists, human, counter-screen for S1P4 agonist project, cell-based | activation, % at 4.98 µM | S1P1 agonist cell-based assay, activation | shares compounds with S1P4 agonist | 740 tested, 4% active; in the data active = activation above about 21%
Each line names hits and unclear results; the compound was inactive in the other large screens (follow-up assays come after a bar, where shown).

COc1ccc(NC(=O)CSc2nc(N)c3cc4c(nc3n2)CCCC4)cc1	S1P4 agonist 11 | S1P4 agonist cf inactive | S1P1 ag inactive
Cn1c(CNc2ccc(F)cc2)nnc1SCC(=O)NNC(=O)Cc1ccccc1	S1P4 agonist 16 (no result: NPY Y2 blocker) | S1P4 agonist cf inactive | S1P1 ag inactive
COc1ccc(CC(=O)NNS(=O)(=O)c2ccccc2)cc1OC	S1P4 agonist 12 (no result: NPY Y2 blocker) | S1P4 agonist cf inactive | S1P1 ag inactive
CCCc1cc(-c2n[nH]c(=S)n2CC)cs1	none (no result: NPY Y2 blocker)
O=C(CNCC1CCCO1)Nc1ccccc1-n1cccc1 (centres undefined)	none
Cc1cc(C)c(C(=O)COC(=O)CCNS(=O)(=O)c2c(Cl)cccc2Cl)cc1C	none
Nc1cccc(-n2cccc2)c1	none (no result: NPY Y2 blocker)
O=C(N/N=C/c1cccc(C(F)(F)F)c1)c1cc2c(s1)-c1ccccc1CC2	S1P4 agonist 45 | S1P4 agonist cf inactive | S1P1 ag inactive
CCN(CC)CCNC(=O)c1cc2cc(Br)ccc2s1	none (no result: NPY Y2 blocker)
CC1OC23CCCCC2C(C#N)(C(=N)O3)C1(C#N)C#N (centres undefined)	S1P4 agonist 12 | S1P4 agonist cf inactive | S1P1 ag inactive
COC(=O)c1cccc(NC(=S)NCc2ccc(F)cc2)c1	none (no result: NPY Y2 blocker)
O=c1oc2ccccc2c(N2CCOCC2)c1[N+](=O)[O-]	none (no result: NPY Y2 blocker)
CCOCCCNS(=O)(=O)c1ccc(NC(=O)N2c3ccccc3Sc3ccccc32)cc1	S1P4 agonist 34 | S1P4 agonist cf inactive | S1P1 ag inactive
COCCCNC(=O)CN1C(=O)c2ccccc2C1=O	none
CCOc1cc(C)c(C(C)C)cc1S(=O)(=O)n1cnc(C)c1	none (no result: NPY Y2 blocker)
CSc1nc(N)n2nc(C(C)(C)C)cc2n1	S1P4 agonist 23 (no result: NPY Y2 blocker, NPY Y1 blocker) | S1P4 agonist cf inactive | S1P1 ag inactive
CC(=O)Nc1cc2c(=O)n(Cc3ccccc3)c(C)nc2cc1N1CCOCC1	none
O=C(O)C1CCC(Cn2c(SCc3cc(=O)n4ccccc4n3)nc3ccsc3c2=O)CC1 (centres undefined)	none (no result: NPY Y2 blocker)
Cc1ccc(-c2nnn(CC(=O)N(CCN3CCOCC3)C(C(=O)NC(C)(C)C)c3ccc(C)o3)n2)cc1 (centres undefined)	none (no result: NPY Y2 blocker, NPY Y1 blocker)
CC(=O)C1=C(c2ccccc2)N(C(C)=O)n2c(C)nnc2S1	none (no result: NPY Y2 blocker)
Cn1c(CNC(=O)OC(C)(C)C)nnc1SCc1c(Cl)cccc1Cl	S1P4 agonist 56 (no result: NPY Y2 blocker, NPY Y1 blocker) | S1P4 agonist cf inactive | S1P1 ag inactive
O=C(Nc1ccccc1C(=O)NC(Cc1c[nH]c2ccccc12)C(=O)O)c1ccccc1 (centres undefined)	S1P4 agonist 11 (no result: NPY Y2 blocker, NPY Y1 blocker) | S1P4 agonist cf inactive | S1P1 ag inactive
CCN1CCN(c2oc(COc3ccc(-c4ccccc4)cc3)nc2C#N)CC1	none
O=[N+]([O-])c1ccc(OCCO)c(P(=O)(c2ccccc2)c2ccccc2)c1	S1P4 agonist 155 (no result: NPY Y2 blocker, NPY Y1 blocker) | S1P4 agonist cf inactive | S1P1 ag inactive
O=C(Nc1ccc([N+](=O)[O-])cn1)c1cc(-c2cccc(Br)c2)nc2ccccc12	none
c1ccc(-c2nccc(-c3ccc4c(c3)OCO4)n2)cc1	none (no result: NPY Y2 blocker)
c1ccc(-c2nccc(-c3ccc(-n4cnc5ccccc54)cc3)n2)cc1	S1P4 agonist 83 | S1P4 agonist cf inactive | S1P1 ag inactive
CNC(=O)COC(=O)c1ccccc1NC(=O)c1ccco1	none (no result: NPY Y2 blocker, NPY Y1 blocker)
O=C(COc1ccc(Cl)cc1Cl)N1CCN(c2ccccn2)CC1	none (no result: NPY Y2 blocker)
O=C(Cc1cccs1)Nc1ccccc1C(=O)O	S1P4 agonist 117 | S1P4 agonist cf inactive | S1P1 ag inactive
